Laboratory results taken from ChEMBL document CHEMBL1121641, “Synthesis and anticonvulsant activity of N-(benzoylalkyl)imidazoles and N-(omega-phenyl-omega-hydroxyalkyl)imidazoles” (J Med Chem, 1981).

What was measured:
Mus musculus [1] = assay: Anticonvulsant activity by the maximal electroshock test in mice by intraperitoneal administration; format: functional; conditions: ip
Outline: (§1)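 Mice, groups of 10; compounds given ip or po as aqueous solutions or suspensions in 10% aqueous acacia gum. Maximal seizures elicited 30-60 min after dosing by 60-Hz alternating current, 25 mA for 0.2 s via corneal electrodes. Absence of tonic-extensor seizure scored as protection. ED50 by Litchfield-Wilcoxon with 95% confidence limits, or estimated graphically.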

Mus musculus [2] = assay: Anticonvulsant activity was evaluated by the maximal electroshock test in mice, administered orally; format: functional; conditions: po; outline: as §1
[3] = Lethal dose in mice determined after intraperitoneal administration.; format: toxicity, organism-based; conditions: mouse, in vivo, ip
Outline: (§2)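 Mice dosed ip or po with aqueous solution or suspension in 10% aqueous acacia gum, 10 animals per dose. Mortality recorded over 7 days, with behavioural symptoms observed by the Irwin scheme. LD50 derived from dose–mortality data.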

[4] = Ionization constant was determined by potentiometric titration at 22 degree C; format: physicochemical
Outline: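 Methanolic-aqueous 10⁻³ M solutions of the hydrochloride salts titrated with 0.02 M KOH. Glass-calomel electrode system read on an expanded pH scale. pKa' obtained by the Albert-Serjeant procedure.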

[5] = Partition coefficient (logP); format: physicochemical; conditions: octanol/water
Outline: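 Octanol partitioning at room temperature (20 ± 5 °C) with gentle shaking for 6 h, then centrifugation for 15 min at 2000 rpm. Octanol phase quantified by gas chromatography. Amount in the second phase taken as total sample minus the octanol amount.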

[6] = Lethal dose determined in mice after oral administration; format: toxicity, organism-based; conditions: mouse, in vivo; outline: as §2

Row | Compound | ED50 (Mus musculus [1]) | ED50 (Mus musculus [2]) | LD50 [3] | pKa [4] | logP [5] | LD50 [6]
1 | OC(Cn1ccnc1)c1ccc(Cl)cc1Cl (centres undefined) | 39.7 mg/kg | 39.7 mg/kg | 300 mg/kg |  |  | 
2 | O=C(Cn1ccnc1)c1ccc(Oc2ccccc2)cc1 | > 20 mg/kg | > 20 mg/kg | 100 mg/kg |  |  | 
3 | OC(Cn1ccnc1)c1ccc(Cl)cc1 (centres undefined) | 31 mg/kg | > 54 mg/kg | 270 mg/kg |  |  | 
4 | O=C(Cn1ccnc1)c1ccc(Cl)cc1 | > 48 mg/kg | > 48 mg/kg | 240 mg/kg |  |  | 
5 | O=C(Cn1ccnc1)c1ccc(CCc2ccccc2)cc1 | 12.7 mg/kg | 36.9 mg/kg |  |  |  | 
6 | O=C(Cn1ccnc1)c1ccccc1Cl |  |  | 360 mg/kg |  |  | 
7 | CC(C(=O)c1ccc(CCc2ccccc2)cc1)n1ccnc1 (centres undefined) | > 23 mg/kg | > 23 mg/kg | 115 mg/kg |  |  | 
8 | O=C(Cn1ccnc1)c1ccccc1 | > 72 mg/kg |  | 360 mg/kg | 6.32 | 1.03 | 
9 | Nc1ccc(C(=O)Cn2ccnc2)cc1 | > 72 mg/kg | > 72 mg/kg | 360 mg/kg |  |  | 
10 | CC(=O)Nc1ccc(C(=O)Cn2ccnc2)cc1 | > 200 mg/kg | > 200 mg/kg | 1000 mg/kg |  |  | 
11 | O=C(Cn1ccnc1)c1ccc([N+](=O)[O-])cc1 | > 72 mg/kg | > 72 mg/kg | 360 mg/kg |  |  | 
12 | CC(C)(C)c1ccc(C(=O)Cn2ccnc2)cc1 | > 20 mg/kg | > 20 mg/kg | 100 mg/kg |  |  | 
13 | CC(Cn1ccnc1)C(=O)c1ccc(-c2ccccc2)cc1 (centres undefined) | 19.5 mg/kg | > 26 mg/kg | 130 mg/kg |  |  | 
14 | O=C(CCn1ccnc1)c1ccc(-c2ccccc2)cc1 | 35.1 mg/kg | 40.5 mg/kg |  |  |  | 1150 mg/kg
15 | O=C(Cn1ccnc1)c1cccc(-c2ccccc2)c1 | 11.2 mg/kg | 21 mg/kg | 210 mg/kg |  |  | 750 mg/kg
16 | O=C(Cn1ccnc1)c1ccc(C2CCCCC2)cc1 | 62.2 mg/kg | 89.9 mg/kg | > 3000 mg/kg |  |  | 2100 mg/kg
17 | O=C(Cn1ccnc1)c1ccc(O)cc1 | > 150 mg/kg | > 150 mg/kg | 750 mg/kg |  |  | 
18 | CC(C)(C(=O)c1ccc(CCc2ccccc2)cc1)n1ccnc1 | 29.5 mg/kg | > 36 mg/kg | 180 mg/kg |  |  | 
19 | CCC(C)c1ccc(C(=O)Cn2ccnc2)cc1 (centres undefined) | > 23 mg/kg | > 23 mg/kg | 115 mg/kg |  |  | 
20 | COc1ccc(C(=O)Cn2ccnc2)cc1 | > 54 mg/kg |  | 270 mg/kg |  |  | 
21 | O=C(CCn1ccnc1)c1ccc(CCc2ccccc2)cc1 | 28.6 mg/kg | 112 mg/kg | > 3000 mg/kg |  |  | 2100 mg/kg
22 | O=C(Cn1ccnc1)c1ccc(O)c(O)c1 | > 200 mg/kg | > 200 mg/kg | 1000 mg/kg |  |  | 
23 | O=C(Cn1ccnc1)c1ccc(Cl)cc1Cl | > 84 mg/kg | > 84 mg/kg | 420 mg/kg |  |  | 
24 | CC(C(=O)c1ccc(-c2ccccc2)cc1)n1ccnc1 (centres undefined) | 13.4 mg/kg | > 18 mg/kg | 87.5 mg/kg |  |  | 
25 | CC(C)(C(=O)c1ccc(-c2ccccc2)cc1)n1ccnc1 | 38 mg/kg | 42.9 mg/kg | > 3000 mg/kg |  |  | 1870 mg/kg
26 | O=C(Cn1ccnc1)c1ccccc1-c1ccccc1 | 13.5 mg/kg | 17.1 mg/kg | 115 mg/kg |  |  | 360 mg/kg

Row | Compound | ED50 (Mus musculus [1]) | ED50 (Mus musculus [2]) | LD50 [3] | pKa [4] | logP [5] | LD50 [6]
27 | O=C(Cn1ccnc1)c1ccc(-c2ccccc2)cc1 | 61.3 mg/kg | 78.3 mg/kg | 1550 mg/kg |  |  | 2400 mg/kg
28 | CS(=O)(=O)Nc1ccc(C(=O)Cn2ccnc2)cc1 | > 300 mg/kg | > 300 mg/kg | > 3000 mg/kg |  |  | > 3000 mg/kg
29 | CC(C(O)c1ccc(CCc2ccccc2)cc1)n1ccnc1.Cl (centres undefined) | 15 mg/kg | 36 mg/kg | 180 mg/kg |  |  | 
30 | Cl.OC(Cn1ccnc1)c1ccc(CCc2ccccc2)cc1 (centres undefined) | 5.3 mg/kg | 10.2 mg/kg | 270 mg/kg |  |  | 434 mg/kg
31 | Cl.OC(Cn1ccnc1)c1ccccc1 (centres undefined) | > 42 mg/kg |  | 210 mg/kg | 6.68 | 0.99 | 
32 | Cl.O=[N+]([O-])c1ccc(C(O)Cn2ccnc2)cc1 (centres undefined) | 98 mg/kg | 98 mg/kg | 490 mg/kg |  |  | 
33 | CC(C)(C)c1ccc(C(O)Cn2ccnc2)cc1.Cl (centres undefined) | 42 mg/kg | > 42 mg/kg | 210 mg/kg |  |  | 
34 | COc1ccc(C(O)Cn2ccnc2)cc1.Cl (centres undefined) | > 72 mg/kg |  | 360 mg/kg |  |  | 
35 | Cl.OC(Cn1ccnc1)c1ccc(C2CCCCC2)cc1 (centres undefined) | 53 mg/kg | 59.6 mg/kg | 490 mg/kg |  |  | 2700 mg/kg
36 | Cl.Nc1ccc(C(O)Cn2ccnc2)cc1 (centres undefined) | > 175 mg/kg | > 175 mg/kg | 875 mg/kg |  |  | 
37 | CC(C)(C(O)c1ccc(-c2ccccc2)cc1)n1ccnc1.Cl (centres undefined) | 23.8 mg/kg | 25.1 mg/kg | 420 mg/kg |  |  | 2400 mg/kg
38 | CC(C(O)c1ccc(-c2ccccc2)cc1)n1ccnc1.Cl (centres undefined) | 19.6 mg/kg | 24.7 mg/kg | 655 mg/kg |  |  | 570 mg/kg
39 | Cl.OC(Cn1ccnc1)c1ccc(Oc2ccccc2)cc1 (centres undefined) | 31.1 mg/kg | > 48 mg/kg | 360 mg/kg |  |  | 
40 | Cl.Oc1ccc(C(O)Cn2ccnc2)cc1O (centres undefined) | > 230 mg/kg | > 230 mg/kg | 1150 mg/kg |  |  | 
41 | Cl.OC(CCn1ccnc1)c1ccc(CCc2ccccc2)cc1 (centres undefined) | 21 mg/kg | 24.7 mg/kg | 420 mg/kg |  |  | 560 mg/kg
42 | Cl.OC(Cn1ccnc1)c1ccccc1-c1ccccc1 (centres undefined) | 18.8 mg/kg | 24.5 mg/kg | 155 mg/kg |  |  | 300 mg/kg
43 | CCC(C)c1ccc(C(O)Cn2ccnc2)cc1.Cl (centres undefined) | 28.5 mg/kg | 31.2 mg/kg | 210 mg/kg |  |  | 
44 | Cl.OC(CCn1ccnc1)c1ccc(-c2ccccc2)cc1 (centres undefined) | 44 mg/kg | 53.5 mg/kg | 360 mg/kg |  |  | 
45 | CC(C)(C(O)c1ccc(CCc2ccccc2)cc1)n1ccnc1.Cl (centres undefined) | 22.4 mg/kg | > 48 mg/kg | 240 mg/kg |  |  | 
46 | CC(Cn1ccnc1)C(O)c1ccc(-c2ccccc2)cc1.Cl (centres undefined) | 25.7 mg/kg | 32.3 mg/kg | 210 mg/kg |  |  | 
47 | Cl.Oc1ccc(C(O)Cn2ccnc2)cc1 (centres undefined) | > 200 mg/kg | > 200 mg/kg | 1000 mg/kg |  |  | 
48 | Cl.OC(Cn1ccnc1)c1ccc(-c2ccccc2)cc1 (centres undefined) | 45 mg/kg | 31 mg/kg | 1150 mg/kg |  |  | > 30000 mg/kg
49 | Cl.OC(Cn1ccnc1)c1cccc(-c2ccccc2)c1 (centres undefined) | 15.8 mg/kg | 25 mg/kg | 180 mg/kg |  |  | 
50 | CCC1(c2ccccc2)C(=O)NC(=O)NC1=O.Cl [PHENOBARBITAL HYDROCHLORIDE] | 22.5 mg/kg | 17.6 mg/kg | 235 mg/kg |  |  | 237 mg/kg
51 | Cl.O=C1NC(=O)C(c2ccccc2)(c2ccccc2)N1 [PHENYTOIN CHLORIDE] | 8.5 mg/kg | 9.7 mg/kg |  |  |  | 
